IMP-1 inh-1 – blocks Pseudomonas aeruginosa IMP-1 metallo-beta-lactamase. purified IMP-1, nitrocefin hydrolysis, epi-absorbance fluorescence. inhibition, % at 5.6 µM. 290,000 tested, 0.45% active. AID 1556;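 active = inhibition above the mean plus 3 SD of all compounds in the same screening run, cut at about 4.5% in these data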;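 also: 0% = IMP-1 with DMSO and 100% = DMSO wells lacking enzyme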
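System: Purified IMP-1 | Read-out basis: Percent enzyme inhibition | Controls: IMP-1 with DMSO as 0%, enzyme-free DMSO as 100% | Replicates: One well per compound | Doses: 5.6 µM nominal single concentration | Detection: Epi-absorbance fluorescence, 480 nm excitation, 530 nm emission | Incubation: 25 °C, 15 min preincubation, 25 min reaction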
Neddylation inh – cullin neddylation inhibition. 360,000 tested, 0.58% active. TR-FRET cullin neddylation, biochemical. calls only at 25 µM. P61081+Q13564. AID 651699; in the data active = inhibition above about 36%
VIM-2 inh – inhibitors of Pseudomonas aeruginosa VIM-2 metallo-beta-lactamase; purified VIM-2, nitrocefin hydrolysis, epi-absorbance fluorescence; inhibition, % at 5.6 µM; 290,000 tested, 0.89% active; AID 1527;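 active = inhibition above the mean of all tested compounds plus 3 SD, cutoff set per screening run, cut at about 7.5% in these data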;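 also: red hydrolysis product quenches plate fluorescence so inhibitors raise well fluorescence; 0% = enzyme with DMSO and 100% = DMSO without enzyme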
proCasp7 act – activates human procaspase-7, counter-screen for procaspase-3 activators. 330,000 tested, 0.093% active. recombinant procaspase-7, Ac-DEVD-pNA absorbance 405 nm; D23A/D198A/D206A triple mutant, cannot self-cleave; scale: DMSO 0, 5 µM enzyme 100. activation, % at 8.5 µM. P55210;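 active = percent activation above the screen-wide mean plus 3 SD, cut at about 25% in these data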
Target sequence (P55210 whole entry D23A/D198A/D206A): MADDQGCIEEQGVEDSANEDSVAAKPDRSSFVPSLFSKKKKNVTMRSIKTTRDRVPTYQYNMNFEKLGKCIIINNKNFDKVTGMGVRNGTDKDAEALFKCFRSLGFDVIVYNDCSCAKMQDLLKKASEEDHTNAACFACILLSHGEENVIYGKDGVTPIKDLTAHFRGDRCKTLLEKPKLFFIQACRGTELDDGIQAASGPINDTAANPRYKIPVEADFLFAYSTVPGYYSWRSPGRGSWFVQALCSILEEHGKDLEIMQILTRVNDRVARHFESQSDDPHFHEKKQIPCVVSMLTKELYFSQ
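Assay system – Uncleavable procaspase-7 mutant enzyme · Quantity – 2 µM procaspase-7 mutant as dispensed · Times – 1 h preincubation, 2 h reaction · Dosing – single nominal 8.5 µM compound dose, 0.8% DMSO final · Buffer or medium – Zinc-free 50 mM HEPES buffer, pH 7.4, with NaCl and Triton X-100 · Detection – Epi-absorbance of released pNA at 405 nm, two timepoints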
proCasp3 act – activators of human procaspase-3 | P42574 | recombinant procaspase-3 D3A, Ac-DEVD-pNA absorbance 405 nm | activation, % at 8.5 µM | 330,000 tested, 0.11% active;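 active = activation above the mean of all tested compounds plus 3 SD, cut at about 21% in these data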;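 also: 0% = DMSO alone and 100% = DMSO wells spiked with extra 5 µM PC-3 D3A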
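Assay system – Procaspase-3 D3A mutant, all three cleavage aspartates alanine · Controls – DMSO-only low control, 5 µM PC-3 D3A high control · Schedule – 1 h compound preincubation, 2 h substrate hydrolysis at 25 °C · Signal – 405 nm absorbance of p-nitroaniline, reads at 0 and 120 min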
PolyA inh – yeast polyadenylation inhibition | S. cerevisiae SKY197-pL101 polyadenylation reporter, beta-gal luminescence; efflux-impaired pdr1/pdr3 knockout yeast; score 100 = 6 SD above DMSO | activity score, % at 12 µM | 300,000 tested, 0.02% active;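 active = lowest replicate activity score at least 50, where 100 means six control SD above control mean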;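 also: yeast exposed to compound for 9 h at 30 °C; higher score means more reporter readthrough which indicates perturbed polyadenylation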
IMP-1 inh-2 – blocks IMP-1 metallo-beta-lactamase in VIM-2 selectivity screen | shares compounds with VIM-2 inh | purified IMP-1, nitrocefin hydrolysis, epi-absorbance fluorescence | inhibition, % at 5.6 µM | 1,300 tested, under 10 active; call rule not given here;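 also: 0% = enzyme with vehicle and 100% = vehicle without enzyme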
VIM-2 FRET inh – counter-screen for VIM-2 inhibitors: epi-absorbance artifacts via FRET | shares compounds with VIM-2 inh | purified VIM-2, CCF2 FRET substrate hydrolysis | inhibition, % at 5.6 µM | 1,300 tested, 23% active | AID 1857;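 active = inhibition above the mean of all tested compounds plus 3 SD, cut at about 19% in these data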;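 also: 0% = VIM-2 plus DMSO and 100% = no enzyme wells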
TEM-1 inh – blocks E. coli TEM-1 beta-lactamase in VIM-2 selectivity screen | shares compounds with VIM-2 inh | Purified TEM-1, nitrocefin hydrolysis, epi-absorbance fluorescence | inhibition, % at 5.6 µM | 1,300 tested, 3% active;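 active = inhibition above that campaign's mean inhibition plus 3 SD, cut at about 0.46% in these data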;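 also: 0% = TEM-1 with DMSO and 100% = TEM-1 with 100 µM potassium clavulanate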
Target sequence (P62593 whole entry, looked up): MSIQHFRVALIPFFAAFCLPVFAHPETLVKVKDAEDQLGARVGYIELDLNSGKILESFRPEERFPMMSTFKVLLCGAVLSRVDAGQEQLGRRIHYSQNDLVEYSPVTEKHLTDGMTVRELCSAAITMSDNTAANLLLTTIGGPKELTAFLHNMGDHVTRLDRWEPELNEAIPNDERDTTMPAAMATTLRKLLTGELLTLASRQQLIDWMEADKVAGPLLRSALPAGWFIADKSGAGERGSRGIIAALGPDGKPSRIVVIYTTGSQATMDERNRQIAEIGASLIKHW
VIM-2 inh conf – confirmation of P. aeruginosa VIM-2 metallo-beta-lactamase inhibitors; purified VIM-2, nitrocefin hydrolysis, epi-absorbance; inhibition, % at 5.6 µM; shares compounds with VIM-2 inh; 1,300 tested, 96% active; AID 2187;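 active = inhibition of the VIM-2 beta-lactamase enzyme above about 11% from the earlier first-round screen, limit read from the data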;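 also: 0% = VIM-2 with DMSO and 100% = buffer wells without enzyme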
The depositor's hits bear a star; i = inactive; ? = inconclusive; nt = no result given. A selection: hits, their analogues and other compounds. The true share with any hit is near 1.7%.

SMILES | IMP-1 inh-1 | Neddylation inh | VIM-2 inh | proCasp7 act | proCasp3 act | PolyA inh | IMP-1 inh-2 | VIM-2 FRET inh | TEM-1 inh | VIM-2 inh conf
CNC[C@H](CC1CCCCC1)NC[C@H](CO)NCC1(c2ccccc2)CC1 | -1 | i | -2 | 0 | -2 | -15 | nt | nt | nt | nt
COc1ccccc1C(=O)Nc1nnc(SCC(=O)NCc2ccco2)s1 | -2 | i | 46* | 5 | -1 | -4 | -2 | 70* | -6 | 53*
CCCC(=O)Nc1c2c(nn1-c1cccc(C)c1C)CS(=O)(=O)C2 | -1 | i | 0 | 6 | -3 | ? | nt | nt | nt | nt
CCCCc1nnc(NC(=O)c2ccc(S(=O)(=O)N3CCOCC3)cc2)s1 | nt | i | nt | 0 | 4 | nt | nt | nt | nt | nt
Cc1c(OCC(=O)Nc2cccnc2)ccc2c3c(c(=O)oc12)CCC3 | -2 | i | 24* | 1 | 8 | 11 | -4 | -1 | -16 | 35*
CC1=C(C(=O)N(C(C)C)C(C)C)CC(CC(=O)NCCN2CCOCC2)C(=O)N1CCCN1CCCC1=O (stereo unspecified) | nt | i | nt | nt | nt | nt | nt | nt | nt | nt
Nc1nc(-c2cccs2)c(CC(=O)O)s1 | -2 | i | -2 | 0 | 2 | -3 | nt | nt | nt | nt
Cc1ccc(C)n1-c1ccccc1N | -2 | nt | -1 | -11 | -7 | -4 | nt | nt | nt | nt
Cc1c(C)c2cc(Cl)c(OCC(=O)NCCCn3ccnc3)cc2oc1=O | -1 | i | 28* | -2 | 17 | 18 | -3 | -11 | -3 | 38*
CC(Oc1cc2oc(=O)c3c(c2cc1Cl)CCC3)C(=O)NCCCn1ccnc1 (stereo unspecified) | -2 | i | 28* | 1 | -4 | -18 | 0 | 1 | 2.3* | 40*
COc1ccccc1Nc1c2ccccc2nc2ccccc12 | 0 | i | 24* | -3 | -2 | 8 | -2 | -3 | -4 | 36*
COCCNC(=O)C1CC(c2ccc([N+](=O)[O-])cc2)=NO1 (stereo unspecified) | -3 | i | -2 | -1 | 5 | -4 | nt | nt | nt | nt
O=C(CSc1nnc(NC(=O)c2ccccc2F)s1)NCc1ccc(F)cc1 | -1 | i | 38* | 6 | 10 | -8 | -3 | 61* | -6 | 44*
CCOc1ccccc1C(=O)Nc1ccc(S(=O)(=O)N2CCN(C)CC2)cc1 | -3 | i | 18* | nt | nt | 11 | -1 | 5 | -6 | 31*
CN1CCN(c2ccc(Nc3ccnc4cc(Cl)ccc34)cc2)CC1 | 2 | i | 87* | -24 | -4 | -1 | -2 | -10 | -6 | 88*
Cc1ccsc1-c1n[nH]c(=S)n1C1CCCCC1 | -4 | i | 31* | -17 | -23 | -18 | -3 | 57* | -6 | 42*
NS(=O)(=O)c1ccc(CCNC(=O)CNC(=O)COc2ccccc2)cc1 | 3 | i | -1 | 2 | -1 | 4 | nt | nt | nt | nt
COC(=O)c1cc(OC)c(OC)cc1NC(=O)CCc1ccc(C)o1 | -7 | i | -6 | 3 | -7 | -19 | nt | nt | nt | nt
Cc1cc(NCCCN(C)C)n2c(nc3ccccc32)c1C#N | -4 | nt | 57* | 5 | 0 | 31 | -6 | -5 | -11 | 65*
Cc1c(C)c2ccc(OCC(=O)NCCCn3ccnc3)c(C)c2oc1=O | 1 | nt | 42* | -8 | -6 | 3 | -4 | -4 | -12 | 49*
CCCn1c(C(C)C)n[nH]c1=S | -3 | i | 26* | -3 | -4 | 7 | -4 | 54* | -7 | 35*
COc1ccccc1OCCNC(=O)CN(c1cccc(C)c1)S(=O)(=O)c1ccccc1 | -1 | i | -2 | -7 | -1 | 8 | nt | nt | nt | nt
Cc1sc2ncnc(Sc3ccccc3C(=O)O)c2c1C | -2 | i | 7 | 6 | 2 | 8 | nt | nt | nt | nt
Cc1ccc(S(=O)(=O)N2CCN(C(C)C(=O)Nc3ccccc3-c3ccccc3)CC2)cc1 (stereo unspecified) | -1 | i | -2 | -1 | 1 | -31 | nt | nt | nt | nt
CCCn1c2c(c(O)c(C(=O)Nc3ccc(OCC)cc3)c1=O)CCCC2 | -2 | nt | 0 | -5 | 8 | 8 | nt | nt | nt | nt
SMILES | IMP-1 inh-1 | Neddylation inh | VIM-2 inh | proCasp7 act | proCasp3 act | PolyA inh | IMP-1 inh-2 | VIM-2 FRET inh | TEM-1 inh | VIM-2 inh conf
CCCc1nn(C)c2c(=O)[nH]c(-c3cc(S(=O)(=O)N4CCN(C)CC4)ccc3OCC)nc12 | -2 | i | 17* | 5 | 4 | -7 | -3 | 4 | -7 | 26*
CCOC(=O)CSc1nc(N)c(C#N)c(-c2ccc(OCC)cc2)c1C#N | -4 | i | -3 | 5 | -2 | -16 | nt | nt | nt | nt
O=C(NCc1cccnc1)c1cccn2c(=O)c3sccc3nc12 | -1 | nt | 26* | 4 | -1 | 15 | -3 | -1 | -9 | 51*
COC(=O)c1c(-c2ccncc2)csc1NC(=O)c1ccoc1C | -1 | i | 50* | 7 | 12 | -16 | -3 | -5 | -5 | 74*
CCCn1c2ccc(C)cc2c2nnc(SCCN3CCCCC3)nc21 | -1 | i | 22* | nt | nt | 1 | -3 | -8 | -6 | 21*
O=C(CCc1ccccc1)Nc1ccc2ccccc2n1 | -3 | i | -3 | 2 | 6 | 8 | nt | nt | nt | nt
